# Laboratory results as given in PMC6733264 (ACS chemical biology, 2019).
# Square brackets hold non-standard residues; d marks the D form. Ends that are not written are not given here. PEG = not defined here
# Experiments:
# [1] = test system: HEK293 cells transiently transfected with BRAF^G469A; assay: Immunoblot of MAPK signaling in transiently transfected HEK293 cells; assay type: cell-based, human; details: for BRAF activity (phospho-MEK1/2): 0, 10, 25, 50, 75, 100 μM for 4 hr, 48 hr post-transfection
# [2] = test system: p61 BRAF^V600E in HEK293 cells; assay: Immunoblot of HEK293 cells transfected with p61-BRAF^V600E; assay type: cell-based, human; details: increasing concentrations, 4 hr
# How it was run: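 HEK293 cells were transiently transfected with 6X-His/FLAG-tagged p61-BRAF V600E in pcDNA4/TO. p61 is an aberrantly spliced BRAF of about 61 kDa. Cells were exposed to increasing concentrations of the TAT-tagged test peptide for 4 hr, then lysates were immunoblotted.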
# [3] = test system: HEK293 cells transiently transfected with BRAF^WT; assay: Immunoblot of MAPK signaling in transiently transfected HEK293 cells; assay type: cell-based, human; details: for BRAF activity (phospho-MEK1/2): 0, 10, 25, 50, 75, 100 μM for 4 hr, 48 hr post-transfection
# HCT116 cells = assay: WST cell viability assay; assay type: cell-based, human; details: concentrations up to 100 μM, 48 hr
# HCT-15 cells = assay: WST cell viability assay; assay type: cell-based, human; details: concentrations up to 100 μM, 48 hr
# [4] = molecular target: full-length (FL) BRAF^G469A (Homo sapiens, UniProt P15056, G469A); assay: ELISA kinase assay of purified full-length BRAF, probing phosphorylated MEK; assay type: biochemical
# Chain of full-length (FL) BRAF^G469A (P15056 whole entry G469A): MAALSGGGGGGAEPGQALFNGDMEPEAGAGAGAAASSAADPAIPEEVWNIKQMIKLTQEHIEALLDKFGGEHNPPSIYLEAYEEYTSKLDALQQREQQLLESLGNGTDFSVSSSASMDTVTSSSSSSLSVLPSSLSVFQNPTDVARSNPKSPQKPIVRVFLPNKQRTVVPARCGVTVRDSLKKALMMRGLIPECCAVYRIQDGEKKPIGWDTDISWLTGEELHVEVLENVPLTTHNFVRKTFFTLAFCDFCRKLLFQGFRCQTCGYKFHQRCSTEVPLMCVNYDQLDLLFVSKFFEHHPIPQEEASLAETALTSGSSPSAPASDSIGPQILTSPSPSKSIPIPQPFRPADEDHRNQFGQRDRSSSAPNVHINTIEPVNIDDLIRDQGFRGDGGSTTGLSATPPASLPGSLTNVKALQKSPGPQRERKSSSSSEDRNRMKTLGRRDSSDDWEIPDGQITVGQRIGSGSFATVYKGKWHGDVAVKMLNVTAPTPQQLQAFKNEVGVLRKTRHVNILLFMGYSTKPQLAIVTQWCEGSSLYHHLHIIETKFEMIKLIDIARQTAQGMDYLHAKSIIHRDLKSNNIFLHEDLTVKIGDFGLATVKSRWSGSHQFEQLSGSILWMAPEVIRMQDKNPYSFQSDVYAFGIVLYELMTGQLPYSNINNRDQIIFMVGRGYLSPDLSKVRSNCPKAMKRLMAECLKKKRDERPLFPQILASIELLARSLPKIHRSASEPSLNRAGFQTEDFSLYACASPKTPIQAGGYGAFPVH
# full-length (FL) BRAF^WT = full-length (FL) BRAF^WT (Homo sapiens, UniProt P15056); assay: as above; assay type: biochemical
# Chain of full-length (FL) BRAF^WT (P15056 whole entry): as the sequence (P15056 whole entry G469A) above, with A469G counted along it
molecule,measurement,setting,value
TAT-braftide (GRKKRRQRRRPQ[PEG]TRHVNILLFM; reading uncertain; also: PEG linker between TAT and braftide),BRAF activity (phospho-MEK1/2),[1],significantly reduced the activity of BRAF in a dose-dependent manner
same,protein levels of overexpressed BRAF and endogenous MEK1,[1]; 0-100 μM for 4 hr,markedly decreased in a dose-dependent manner
same,pMEK and pERK levels,[2],decrease in both pMEK and pERK levels
same,BRAF activity (phospho-MEK1/2),[3]; immunoblot,significantly reduced the activity of BRAF in a dose-dependent manner
same,protein levels of overexpressed BRAF and endogenous MEK1,"[3]; 0-100 μM for 4 hr, immunoblot",markedly decreased in a dose-dependent manner
same,paradoxical effect caused by lower doses of dabrafenib,"[3]; pre-treatment with 75 μM for 2 h, then dabrafenib 1 hr",abrogated the paradoxical effect
"GRKKRRQRRRPQ [TAT peptide, reference compound]",BRAF activity (phospho-MEK1/2),[1],no inhibition effect was observed
same,cell death,HCT116 cells,no cell death was observed
same,cell death,HCT-15 cells,no cell death was observed
same,BRAF activity (phospho-MEK1/2),[3]; immunoblot,no inhibition effect was observed
"CC(C)(C)c1nc(-c2cccc(NS(=O)(=O)c3c(F)cccc3F)c2F)c(-c2ccnc(N)n2)s1 [dabrafenib, reference compound]",concentration at which dabrafenib alone acts as an inhibitor of MAPK signaling,"[3]; 0-10 μM for 1 hr, activates MAPK signaling at lower concentrations",above 10 μM
THHVNILLFM [R/H-braftide],IC50,[4],625 to 3340 nM
same,IC50,full-length (FL) BRAF^WT,2490 to 4980 nM
